Columns and labels:
H157 cells = experiment: SRB cell growth assay, H157; format: cell-based, human
In short: (§1)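 Cells seeded at 6×10^3–8×10^3 per well, grown overnight, then exposed 72 h to test compound (0, 0.5, 1, 2, 5, 10, 30 µM). Surviving fraction measured by sulforhodamine B protein staining; IC50 calculated from the dose series. Data given as mean ± S.D.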

human Bcl-XL protein = human Bcl-XL protein (Homo sapiens, UniProt Q07817); experiment: Competition fluorescence polarization assay with Bak BH3 peptide, Bcl-XL; format: binding; conditions: purified Bcl-XL 6nM, Bak BH3 peptide 3nM
Bcl2 = Bcl2 (Homo sapiens, UniProt P10415); experiment: Competition fluorescence polarization assay with Bak BH3 peptide, Bcl2; format: binding; conditions: 0.1~500nM
Mcl-1 = Mcl-1 (Homo sapiens, UniProt Q07820); experiment: Competition fluorescence polarization assay with Bak BH3 peptide, Mcl-1; format: binding; conditions: 0.1~500nM
A549 cells = experiment: SRB cell growth assay, A549; format: cell-based, human; conditions: A549, 72 h
In short: as §1

Bcl-w = target: T1, Bcl-w (Homo sapiens, UniProt Q92843); experiment: Competition fluorescence polarization assay with Bak BH3 peptide, Bcl-w; format: binding; conditions: 0.1~500nM
T1 sequence (Q92843 1-193): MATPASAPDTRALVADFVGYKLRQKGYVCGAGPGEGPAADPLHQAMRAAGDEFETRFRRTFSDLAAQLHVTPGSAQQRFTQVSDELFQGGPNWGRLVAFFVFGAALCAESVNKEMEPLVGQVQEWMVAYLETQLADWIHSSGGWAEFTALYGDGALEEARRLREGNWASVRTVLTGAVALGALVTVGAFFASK

Nu/Nu nude mice [1] = experiment: In vivo toxicity: body weight, blood analysis, histopathology; conditions: for platelet reduction compared with ABT-737: 30mg/kg/d i.p. for 14 days
In short: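 Nu/Nu mice given test compound i.p. daily at various doses (dose-finding: 10–50 mg/kg/d up to 25 days, 6 mice/dose; xenograft mice: 30 mg/kg/d for 14 days). Body weight recorded every other day. Terminal cardiac-puncture blood (250 µL, EDTA) under anaesthesia analyzed for WBC, RBC, platelets, ALT, AST, BUN. Organs examined by H&E histology.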

[2] = test system: normal human bronchial epithelial cells (BEAS-2B); experiment: Cytotoxicity in lung cancer cells versus normal bronchial epithelial cells; format: cell-based
In short: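 Cells were seeded at 6×10^3–8×10^3 per well, grown overnight, then treated 72 h. Surviving fraction read by sulforhodamine B protein-stain assay. BEAS-2B and A549 were kept in DMEM/F-12 with 10% FBS, and H1299 in RPMI 1640 with 5% FBS plus 5% bovine serum. Lung cancer lines received 0, 0.5, 1, 2, 5, 10 or 30µM.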

[3] = test system: A549-P and A549-IRR cells; experiment: Cell growth of A549-P and A549-IRR cells; format: cell-based, human; conditions: colony formation 10 days, SRB 72h
H1299 cells [4] = experiment: Colony formation assay in Bcl-XL shRNA H1299 cells; format: cell-based, human
H1299 cells [5] = experiment: SRB cell growth assay, H1299; format: cell-based, human
In short: as §1

[6] = test system: H1299 lung cancer xenografts; experiment: H1299 lung cancer xenografts in nude mice; format: in vivo; conditions: for anti-tumor efficacy compared with ABT-737: 30mg/kg/d i.p. for 14 days
Bfl-1/A1 = target: T2, Bfl-1/A1 (Homo sapiens, UniProt Q16548); experiment: Competition fluorescence polarization assay with Bak BH3 peptide, Bfl-1/A1; format: binding; conditions: 0.1~500nM
T2 sequence (Q16548 1-175): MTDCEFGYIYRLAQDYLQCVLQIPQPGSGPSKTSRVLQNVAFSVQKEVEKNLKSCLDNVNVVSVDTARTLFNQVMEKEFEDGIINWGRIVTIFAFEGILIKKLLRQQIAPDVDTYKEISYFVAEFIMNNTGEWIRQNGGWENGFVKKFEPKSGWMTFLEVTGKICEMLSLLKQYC

Cyt c release = experiment: Cytochrome c release from mitochondria in H1299 cells; format: cell-based, human
In short: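 Test compound given to H1299 cells at increasing concentrations (0.1–5µM) for 24 h. Subcellular fractionation separated mitochondrial and cytosolic fractions. Cytochrome c detected in the fractions by Western blot, with prohibitin as the mitochondrial marker.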

Nu/Nu nude mice [7] = experiment: Maximum tolerated dose
Nu/Nu nude mice [8] = conditions: mouse, in vivo, ip
Bak = Bak oligomerization; format: cell-based, human; conditions: H1299 cells, BMH cross-linking
In short: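 H1299 cells exposed to increasing test compound concentrations (0.1–5µM) for 24 h. Mitochondria isolated by subcellular fractionation and taken up in PBS (pH7.2) conjugation buffer. BMH and EDTA added to cross-link Bak sulfhydryls, 1 h at room temperature, then DTT quench for 15 min at room temperature. Products resolved by SDS-PAGE and Western blotted with anti-Bak.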

Bcl-XL/Bak = Bcl-XL/Bak (Homo sapiens, UniProt Q07817); experiment: Co-immunoprecipitation of Bcl-XL/Bak in H1299 cells; format: cell-based; conditions: 0.1–5µM, 24 h
In short: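 H1299 cells treated 24 h with test compound at 0.1–5 µM. Lysates were immunoprecipitated with a Bcl-XL antibody (normal IgG as IP control), and co-precipitated Bak and Bcl-XL were detected by Western blot. Total-lysate Bcl-XL and Bak levels were also blotted.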

[9] = test system: A549-P and A549-IRR xenografts; experiment: A549-P and A549-IRR lung cancer xenografts in mice; format: in vivo
Bcl-XL/Bax = Bcl-XL/Bax (Homo sapiens, UniProt Q07817); experiment: Bcl-XL/Bax complex disruption in cells; format: cell-based
Sequence of Bcl-XL/Bax (Q07817 whole entry): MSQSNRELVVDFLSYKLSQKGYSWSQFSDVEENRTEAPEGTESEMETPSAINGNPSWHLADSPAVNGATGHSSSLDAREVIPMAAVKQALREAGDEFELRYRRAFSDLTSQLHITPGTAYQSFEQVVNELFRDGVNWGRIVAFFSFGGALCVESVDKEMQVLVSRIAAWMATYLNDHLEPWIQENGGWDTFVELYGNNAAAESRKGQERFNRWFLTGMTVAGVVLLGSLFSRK

Sequence of human Bcl-XL protein (Q07817 whole entry): as above
Sequence of Mcl-1 (Q07820 whole entry): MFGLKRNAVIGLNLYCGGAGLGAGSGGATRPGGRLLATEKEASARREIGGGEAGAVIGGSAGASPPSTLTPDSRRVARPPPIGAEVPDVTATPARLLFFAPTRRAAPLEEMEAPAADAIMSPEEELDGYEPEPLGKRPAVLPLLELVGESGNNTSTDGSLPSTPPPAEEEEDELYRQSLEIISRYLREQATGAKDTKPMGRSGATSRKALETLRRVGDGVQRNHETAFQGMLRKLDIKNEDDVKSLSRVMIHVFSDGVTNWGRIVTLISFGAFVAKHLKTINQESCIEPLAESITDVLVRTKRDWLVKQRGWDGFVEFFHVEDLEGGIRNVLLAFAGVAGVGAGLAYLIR
Sequence of Bcl2 (P10415 whole entry): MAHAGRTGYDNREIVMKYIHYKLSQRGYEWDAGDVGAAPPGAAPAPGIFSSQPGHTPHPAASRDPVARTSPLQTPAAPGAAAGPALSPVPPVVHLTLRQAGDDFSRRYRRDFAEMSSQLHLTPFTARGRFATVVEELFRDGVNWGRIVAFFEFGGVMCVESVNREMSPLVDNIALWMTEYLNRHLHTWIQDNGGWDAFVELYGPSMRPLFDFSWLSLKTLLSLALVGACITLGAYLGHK
Sequence of Bcl-XL/Bak (Q07817 whole entry): as the sequence (Q07817 whole entry) above

SMILES	IC50 (H157 cells; H157, 72 h, SRB assay)	Ki (human Bcl-XL protein)	binding affinity with Bcl2 (Bcl2)	binding affinity with Mcl-1 (Mcl-1)	IC50 (A549 cells; SRB assay)	binding affinity with Bcl-w (Bcl-w)	platelet reduction compared with ABT-737 (Nu/Nu nude mice [1])	cytotoxicity against lung cancer cells compared to normal human bronchial epithelial cells [2]	sensitivity of A549-P and A549-IRR cells [3]	sensitivity of H1299 cells after depletion of endogenous Bcl-XL (H1299 cells [4])	IC50 (H1299 cells [5]; H1299, 72 h, SRB assay)	anti-tumor efficacy compared with ABT-737 ([6]; H1299 xenografts)	binding affinity with Bfl-1/A1 (Bfl-1/A1)	also measured
CCOc1ccc2nc3cc(N=Nc4ccc(N)nc4N)ccc3c(N)c2c1 [BXI-61]	5.71 ± 0.49 µM	14.8 ± 1.54 nM	very low binding affinities	very low binding affinities	3.17 ± 0.28 µM	very low binding affinities	less effect on platelet than ABT-737	relatively selective cytotoxicity	remained sensitive	significantly reduced the sensitivity	1790 ± 120 nM	more potent efficacy against human lung cancer than ABT-737	very low binding affinities	normal tissue toxicities (Nu/Nu nude mice [1]; 40mg/kg/d): without significant normal tissue toxicities except for a slight decrease in platelets; potency against lung cancer in vivo ([6]; 40mg/kg/d): high potency against lung cancer
CN(C)CC[C@H](CSc1ccccc1)Nc1ccc(S(=O)(=O)NC(=O)c2ccc(N3CCN(Cc4ccccc4-c4ccc(Cl)cc4)CC3)cc2)cc1[N+](=O)[O-] [ABT-737, reference compound]	–	–	–	–	–	–	–	–	–	–	–	–	–	IC50 (H157 cells; Homo sapiens, NCI-H157, 72 h): 27.6 ± 1.49 µM; IC50 (A549 cells; Homo sapiens): 19.4 ± 1.23 µM; IC50 (H1299 cells [5]; Homo sapiens, NCI-H1299, 72 h): 40500 ± 3560 nM
CCOc1ccc(-c2nc3ccc(-c4nc5ccc(N6CCN(C)CC6)cc5[nH]4)cc3[nH]2)cc1 [BXI-72]	1.87 ± 0.16 µM	0.9 ± 0.15 nM	very low binding affinities	very low binding affinities	0.68 ± 0.08 µM	very low binding affinities	less effect on platelet than ABT-737	relatively selective cytotoxicity	remained sensitive	significantly reduced the sensitivity	490 ± 120 nM	more potent efficacy against human lung cancer than ABT-737	very low binding affinities	Cyt c release from mitochondria (Cyt c release): facilitate Cyt c release from mitochondria; lethality (Nu/Nu nude mice [7]; 50mg/kg/d i.p., six mice, within 10 days): uniformly lethal; death (Nu/Nu nude mice [7]; 10 to 30mg/kg/d i.p., after 25 days of daily administration): no death recorded; maximum tolerated dose (MTD) (Nu/Nu nude mice [8]): 30~40 mg/kg/d; Bak oligomerization (Bak): facilitated the formation of Bak dimers, trimers and multimers; Bcl-XL/Bak dissociation (Bcl-XL/Bak): dose-dependent Bcl-XL/Bak dissociation; liver histology (Nu/Nu nude mice [1]; 50mg): hepatocellular necrosis; ALT, AST, BUN, WBC and RBC (Nu/Nu nude mice [1]; 10–30mg/kg/d): no significant increases in ALT, AST and BUN or decreases in WBC and RBC; histopathology of normal tissues (Nu/Nu nude mice [1]; 10–30mg/kg/d): no evidence of normal tissue toxicities; body weight (Nu/Nu nude mice [1]; 20–30mg/kg): well tolerated without weight loss; ALT, AST and BUN (Nu/Nu nude mice [1]; 40–50mg/kg/d for two weeks): increases in ALT, AST and BUN; platelets (Nu/Nu nude mice [1]; increased doses of BXI-72, mice): dose-dependent reduction of platelets; effect on tumors derived from A549-P and A549-IRR cells ([9]; 20mg/kg/d ×18): repressed tumors derived from both A549-P and A549-IRR cells; normal tissue toxicities ([9]; A549 xenograft mice, 20mg/kg/d): no significant normal tissue toxicities; Bcl-XL/Bax complexes (Bcl-XL/Bax): disrupts Bcl-XL/Bax complexes; effect on established lung cancer xenografts ([6]; H1299 xenografts, 10, 20 and 30mg/kg/d i.p. for 14 days): dose-dependent regression; apoptosis in tumor tissues (active caspase 3 IHC) ([6]; H1299 xenografts, 10-30mg/kg/d i.p. 14 days): dose-dependent apoptosis

From paper PMC3774010 (Cancer research, 2013)
